A word on the Cmax: it is the maximum level reached in the sampled fluid or tissue. The term IC50 denotes the midpoint of a concentration-inhibition curve. The term half-life denotes the time needed for the level to fall by half in the phase considered. By AUC(0-t) is commonly meant exposure summed from dosing to a finite time, without extrapolation to infinity. As usually defined, the AUC(0-inf) is the area under the concentration-time curve extrapolated to infinity. One may read the clearance as a measure of how efficiently the substance is removed, as volume per time.

The source of these data is ChEMBL document CHEMBL4765336, “Discovery of coumarin derivatives as potent and selective cyclin-dependent kinase 9 (CDK9) inhibitors with high antitumour activity” (Eur J Med Chem, 2020).

The nature of data set [1]: Metabolic stability in rat liver microsomes assessed as intrinsic clearance at 1 uM incubated up to 60 mins in presence of NADPH by LC-MS/MS analysis. Conditions: read-out: CLH. It counts as ADME, Microsome. The method in brief: (§1)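 Liver microsomes (0.5 mg/mL) incubated at 37 °C with compound at 1.0 μM final, 3 mM MgCl2 and 1 mM NADPH in 100 mM PBS pH 7.4. Samples taken at 0, 5, 15, 30, 60 min; remaining parent measured by LC-MS/MS. k = −slope, T1/2 = 0.693/k, CLint = k/microsomal protein concentration. Midazolam served as control.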

The nature of data set [2]: Cmax in ICR mouse at 30 mg/kg, po measured up to 24 hrs by LC-MS/MS analysis. It counts as ADME, organism-based. The arrangement: route oral, dose 30 mg/kg, time <=24. The settings on record: in vivo. The method in brief: (§2)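 Male ICR mice (25.1–28.8 g, n=9), fasted overnight (12 h), single oral gavage 30 mg/kg as 3 mg/mL in 0.5% CMC-Na with 0.2% Tween 80. Venous blood drawn into EDTA-K2 at 0, 0.25, 0.5, 1, 2, 4, 8, 24 h. Plasma protein-precipitated with ACN and run on LC-MS/MS (C18, formic acid/ACN). Noncompartmental parameters taken from composite mean concentration-time data.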

For a further data set, the system named is NCI-H460. Nature of the data set: Antiproliferative activity against human NCI-H460 cells assessed as inhibition of cell growth incubated for 72 hrs by Celltiter-Glo luminescent assay. It counts as functional, cell-based. The settings on record: NCI-H460, 72 h. The method in brief: (§3)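 Cells seeded in growth medium and held overnight at 37 °C; medium-only wells served as background. DMSO stocks were diluted in medium to 3× final and added; cells incubated 72 h at 37 °C, 5% CO2. Viability read by CellTiter-Glo luminescence after 60 min at room temperature. IC50 from curve fit, mean of duplicate.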

The subject of the next data set is MDA-MB-231. Nature of the data set: Antiproliferative activity against human MDA-MB-231 cells assessed as inhibition of cell growth incubated for 72 hrs by Celltiter-Glo luminescent assay. The settings on record: MDA-MB-231, 72 h. The class given is functional, cell-based. Put shortly: as §3
For orientation: ATP-based viability assays read luminescence as a measure of living cells.

A further data set has as its system A-375. Nature of the data set: Antiproliferative activity against human A-375 cells assessed as inhibition of cell growth incubated for 72 hrs by Celltiter-Glo luminescent assay. The class given is functional, cell-based. The settings on record: A-375, 72 h. The method in brief: as §3
A short description of data set [3]: Initial plasma concentration in ICR mouse at 2 mg/kg, iv measured up to 24 hrs by LC-MS/MS analysis. The class given is ADME, organism-based. The method in brief: (§4)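 Male ICR mice (25.1–28.8 g, n=9), fasted 12 h, given a single i.v. dose of 2.0 mg/kg at 0.4 mg/mL in DMSO/PEG200/saline (1:1:3). Blood sampled at 0, 0.083, 0.25, 0.5, 1, 2, 4, 8, 24 h. Plasma ACN-precipitated and quantified by LC-MS/MS. Parameters derived from composite mean plasma concentration-time data.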

The subject of another data set is MIA PaCa-2. Description: Antiproliferative activity against human MIA PaCa-2 cells assessed as inhibition of cell growth incubated for 72 hrs by Celltiter-Glo luminescent assay. The class given is functional, cell-based. Conditions: MIA PaCa-2, 72 h. The method in brief: as §3
Another data set has as its system HepG2. Description: Antiproliferative activity against human HepG2 cells assessed as inhibition of cell growth incubated for 72 hrs by Celltiter-Glo luminescent assay. The class given is functional, cell-based. Conditions: HepG2, 72 h. Put shortly:
as §3

The subject of a further data set is A549. Description: Antiproliferative activity against human A549 cells assessed as inhibition of cell growth incubated for 72 hrs by Celltiter-Glo luminescent assay. Conditions: A549, 72 h. The class given is functional, cell-based. The method in brief:
as §3

In data set [4] the target is Cyclin-dependent kinase 4/cyclin D1 (Homo sapiens, UniProt P11802). Nature of the data set: Inhibition of CDK4/Cyclin D1 (unknown origin) preincubated for 20 mins followed by ATP addition and measured after 120 mins in presence of [33P-gamma] ATP by hotspot kinase assay. The class given is protein-complex assay. Put shortly:
(§5)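 Radiometric filter-binding assay: kinase and substrate in 20 mM Hepes pH 7.5, 10 mM MgCl2, 1 mM EGTA, 0.02% Brij35, 0.02 mg/mL BSA, 0.1 mM Na3VO4, 2 mM DTT, 1% DMSO. Compound (top 1/10/27 μM, 3-fold serial dilutions) preincubated 20 min at 25 °C. ATP plus [γ-33P]ATP added to 10 μM final, reacted 120 min at 25 °C. IC50 from curve fit, duplicate mean.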

In the next data set the target is CDK3/Cyclin E (Homo sapiens, UniProt Q00526). Nature of the data set: Inhibition of CDK3/Cyclin E (unknown origin) preincubated for 20 mins followed by ATP addition and measured after 120 mins in presence of [33P-gamma] ATP by hotspot kinase assay. The class given is protein-complex assay. Put shortly:
as §5

Data set [5] concerns the target Cyclin-dependent kinase 5/CDK5 activator 1 (Homo sapiens, UniProt Q00535). Nature of the data set: Inhibition of CDK5/p25 (unknown origin) preincubated for 20 mins followed by ATP addition and measured after 120 mins in presence of [33P-gamma] ATP by hotspot kinase assay. It counts as protein-complex assay. Put shortly: as §5
A short description of data set [6]: Metabolic stability in dog liver microsomes assessed as half life at 1 uM incubated up to 60 mins in presence of NADPH by LC-MS/MS analysis. It counts as ADME, Canis lupus familiaris, Microsome. The method in brief:
as §1

The subject of another data set is MV4-11. Nature of the data set: Antitumor activity against human MV4-11 cells xenografted in Balb/c nude mouse assessed as tumor growth inhibition at 40 mg/kg, iv administered once daily for 21 days and measured twice a week by vernier caliper method relative to control. Conditions: MV4-11, iv, 504 h, time 21 day, read-out: TGI. It counts as functional. For orientation: Xenograft models place foreign cells or tissue in a host animal.

A short description of data set [7]: Metabolic stability in human liver microsomes assessed as half life at 1 uM incubated up to 60 mins in presence of NADPH by LC-MS/MS analysis. The class given is ADME, Microsome. The method in brief: as §1
Background: Liver microsomes are a subcellular fraction often used to study metabolism.

Data set [8] is described as follows: Metabolic stability in monkey liver microsomes assessed as intrinsic clearance at 1 uM incubated up to 60 mins in presence of NADPH by LC-MS/MS analysis. It counts as ADME, Macaca mulatta, Microsome. Conditions: rhesus monkey, read-out: CLH. Put shortly:
as §1

The nature of data set [9]: AUC (0 to t) in ICR mouse at 30 mg/kg, po measured up to 24 hrs by LC-MS/MS analysis. Conditions: in vivo. The class given is ADME, organism-based. Further details: route oral, dose 30 mg/kg, time <=24. The method in brief:
as §2

Data set [10] can be described thus: Metabolic stability in dog liver microsomes assessed as intrinsic clearance at 1 uM incubated up to 60 mins in presence of NADPH by LC-MS/MS analysis. The class given is ADME, Canis lupus familiaris, Microsome. The settings on record: read-out: CLH. The method in brief: as §1
Data set [11] is described as follows: AUC (0 to infinity) in ICR mouse at 2 mg/kg, iv measured up to 24 hrs by LC-MS/MS analysis. It counts as ADME, organism-based. The settings on record: in vivo. Further details: route intravenous, dose 2 mg/kg, time <=24.
Data set [12] can be described thus: AUC (0 to t) in ICR mouse at 2 mg/kg, iv measured up to 24 hrs by LC-MS/MS analysis. The settings on record: in vivo. Further details: route intravenous, dose 2 mg/kg, time <=24. It counts as ADME, organism-based.
Data set [13] can be described thus: Metabolic stability in rat liver microsomes assessed as half life at 1 uM incubated up to 60 mins in presence of NADPH by LC-MS/MS analysis. It counts as ADME, Microsome. The method in brief: as §1
The subject of the next data set is BXPC-3. Description: Antiproliferative activity against human BxPC3 cells assessed as inhibition of cell growth incubated for 72 hrs by Celltiter-Glo luminescent assay. The class given is functional, cell-based. The settings on record: BXPC-3, 72 h. The method in brief: as §3
Another data set concerns PANC-1. Description: Antiproliferative activity against human PANC-1 cells assessed as inhibition of cell growth incubated for 72 hrs by Celltiter-Glo luminescent assay. The class given is functional, cell-based. The settings on record: PANC-1, 72 h. Put shortly: as §3
A short description of data set [14]: Clearance in ICR mouse at 2 mg/kg, iv measured up to 24 hrs by LC-MS/MS analysis. The class given is ADME, organism-based. The settings on record: in vivo. The method in brief:
as §4

Cyclin-dependent kinase 4/cyclin D1, sequence (P11802 whole entry): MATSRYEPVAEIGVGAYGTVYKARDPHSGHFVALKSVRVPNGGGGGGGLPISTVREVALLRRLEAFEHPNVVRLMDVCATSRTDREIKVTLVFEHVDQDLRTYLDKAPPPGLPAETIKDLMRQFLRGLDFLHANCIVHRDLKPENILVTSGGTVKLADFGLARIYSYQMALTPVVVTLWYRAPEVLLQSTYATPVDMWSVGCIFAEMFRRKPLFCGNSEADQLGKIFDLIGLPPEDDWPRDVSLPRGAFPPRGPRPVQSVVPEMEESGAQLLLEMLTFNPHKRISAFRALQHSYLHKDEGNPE
Cyclin-dependent kinase 4/cyclin D1, sequence (P24385 whole entry, further chain): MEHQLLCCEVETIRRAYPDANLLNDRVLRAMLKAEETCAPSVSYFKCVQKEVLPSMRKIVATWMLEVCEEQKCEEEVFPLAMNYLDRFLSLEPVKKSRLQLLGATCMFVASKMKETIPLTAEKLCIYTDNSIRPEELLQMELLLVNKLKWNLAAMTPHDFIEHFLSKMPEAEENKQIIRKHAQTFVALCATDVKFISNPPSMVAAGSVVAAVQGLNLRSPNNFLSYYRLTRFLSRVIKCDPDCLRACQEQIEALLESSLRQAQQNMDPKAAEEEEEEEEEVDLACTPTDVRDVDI
CDK3/Cyclin E, sequence (P24864 whole entry): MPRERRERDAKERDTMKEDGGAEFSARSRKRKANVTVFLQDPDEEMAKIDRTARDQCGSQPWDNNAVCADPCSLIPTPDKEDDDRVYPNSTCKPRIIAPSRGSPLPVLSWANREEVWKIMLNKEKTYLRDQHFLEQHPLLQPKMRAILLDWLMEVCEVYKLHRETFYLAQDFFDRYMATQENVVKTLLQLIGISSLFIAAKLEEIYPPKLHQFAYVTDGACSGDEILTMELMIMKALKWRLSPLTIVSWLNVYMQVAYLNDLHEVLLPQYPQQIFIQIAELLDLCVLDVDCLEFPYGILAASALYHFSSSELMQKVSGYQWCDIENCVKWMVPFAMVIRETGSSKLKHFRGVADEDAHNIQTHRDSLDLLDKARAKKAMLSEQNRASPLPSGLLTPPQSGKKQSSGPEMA
CDK3/Cyclin E, sequence (Q00526 whole entry): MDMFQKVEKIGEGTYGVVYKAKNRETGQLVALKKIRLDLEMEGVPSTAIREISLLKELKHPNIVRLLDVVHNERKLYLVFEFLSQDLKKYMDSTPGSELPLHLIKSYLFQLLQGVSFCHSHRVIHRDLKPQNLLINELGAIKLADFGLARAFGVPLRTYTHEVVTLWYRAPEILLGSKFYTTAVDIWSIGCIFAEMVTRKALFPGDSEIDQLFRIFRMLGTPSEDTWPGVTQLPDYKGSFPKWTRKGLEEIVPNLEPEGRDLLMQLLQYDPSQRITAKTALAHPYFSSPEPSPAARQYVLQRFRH
Cyclin-dependent kinase 5/CDK5 activator 1, sequence (Q00535 whole entry): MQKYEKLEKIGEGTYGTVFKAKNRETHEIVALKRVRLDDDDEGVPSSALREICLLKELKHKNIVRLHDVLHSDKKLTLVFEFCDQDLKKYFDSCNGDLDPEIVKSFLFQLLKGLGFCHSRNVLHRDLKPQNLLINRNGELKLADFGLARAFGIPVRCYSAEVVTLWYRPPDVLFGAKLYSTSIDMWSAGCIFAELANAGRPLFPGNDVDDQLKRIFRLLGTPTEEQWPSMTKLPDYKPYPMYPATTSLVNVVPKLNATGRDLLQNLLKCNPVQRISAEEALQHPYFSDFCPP
Cyclin-dependent kinase 5/CDK5 activator 1, sequence (Q15078 whole entry, further chain): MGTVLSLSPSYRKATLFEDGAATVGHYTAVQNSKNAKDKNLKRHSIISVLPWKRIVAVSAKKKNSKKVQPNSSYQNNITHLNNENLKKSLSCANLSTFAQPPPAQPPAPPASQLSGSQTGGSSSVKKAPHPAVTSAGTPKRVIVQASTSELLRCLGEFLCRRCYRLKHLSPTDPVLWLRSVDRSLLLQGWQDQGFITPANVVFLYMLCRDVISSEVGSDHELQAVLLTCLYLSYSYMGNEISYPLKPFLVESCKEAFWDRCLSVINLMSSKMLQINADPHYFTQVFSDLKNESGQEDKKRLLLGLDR

In the case of `COc1cc(F)ccc1-c1nc(Nc2ccc3c(N4CCOCC4)c(C(C)=O)c(=O)oc3c2)ncc1F`, the microsomal CLint at 1 µM in data set [1] stood at 689 µL/min/mg; in [8], 57.3 µL/min/mg; in [10], 98.7 µL/min/mg. Also, the Cmax in data set [2] turned out to be 665 ng/mL. Moreover, the IC50 was found to be 640 nM in the data set on NCI-H460; 230 nM with MDA-MB-231; 90 nM in the data set with A-375; 460 nM with MIA PaCa-2; 100 nM in the data set with HepG2; 470 nM in the data set with A549. Further, the IC50 in data set [4] is 471 nM; at CDK3/Cyclin E it was 1510 nM; in [5], 1260 nM; in the data set with BXPC-3, 80 nM; in the data set with PANC-1, 300 nM. In data set [3], this compound displayed a C0 at 24 h of 3060 ng/mL. Further, the values for the half-life at 1 µM in data set [6], in data set [7] and in data set [13] were 14 min, 35.7 min and 2.01 min, respectively. Also, the inhibition in vivo at 40 mg/kg in the data set with MV4-11 was found to be 100%. Moreover, the values for the AUC(0-t) at 24 h in [9] and in data set [12] were 1200 ng·h/mL and 560 ng·h/mL, respectively. Further, the AUC(0-inf) in [11] is 561 ng·h/mL. This compound also showed a clearance in [14] of 59.3 mL/min/kg.
